Where a name gives a salt, the structure may show the parent alone.
What was measured:
[1] = system: rhinovirus B14; assay: Antiviral activity against Rhinovirus B14 infected in human HeLa cell line assessed as inhibition of virus-induced cytopathic effect measured after 72 hrs by crystal violet uptake assay; assay type: functional, organism-based
Method in brief: (§1)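 HeLa Ohio monolayers, 1 day old, in 2% FCS medium. Compound added as serial half-log dilutions from 100 μM immediately before rhinovirus infection. Activity calculated per Pauwels; IC50 is the mean of at least 3 experiments.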

[2] = system: HeLa; assay: Cytotoxicity against human HeLa cells assessed as reduction in cell viability incubated for 72 hrs measured by crystal violet based micro plate reader method; details: hela, 72 h
Method in brief: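 Two-day-old confluent HeLa Ohio monolayers exposed to half-log dilutions (100 μM downward) in 2% FCS medium for 72 h at 37 °C, 5% CO2. Cells fixed and stained with crystal violet/formalin, dye eluted with acidified citrate-ethanol, OD read at 550/630 nm. Viability expressed relative to six mock-treated controls; CC50 is the mean of at least 3 tests.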

[3] = system: Coxsackievirus B3; assay: Antiviral activity against pleconaril-resistant Coxsackievirus B3 97927 11207T/I1092 mutant infected in human HeLa cell line assessed as inhibition of virus-induced cytopathic effect measured after 48 hrs by crystal violet uptake assay; assay type: functional, organism-based
Method in brief: (§2)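 HeLa Ohio monolayers, 2 days old and confluent, in MEM with 2% FCS. Serial half-log compound dilutions from 100 μM were added just before CVB3 infection. Activity was calculated per Pauwels against six cell and six virus controls; mean IC50 from ≥3 experiments.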

[4] = system: Coxsackievirus B3; assay: Antiviral activity against wild type Coxsackievirus B3 97927 infected in human HeLa cell line assessed as inhibition of virus-induced cytopathic effect measured after 48 hrs by crystal violet uptake assay; assay type: functional, organism-based
Method in brief: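 Coxsackievirus B3 infection of 2-day-old HeLa Ohio monolayers in 2% FCS medium. Half-log dilutions from 100 μM added just before infection; guanidine hydrochloride served as positive control. Antiviral activity calculated per Pauwels; IC50 is the mean of at least 3 separate tests.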

[5] = system: Coxsackievirus B3; assay: Antiviral activity against pleconaril-resistant Coxsackievirus B3 97927 11207M/I1092 mutant infected in human HeLa cell line assessed as inhibition of virus-induced cytopathic effect measured after 48 hrs by crystal violet uptake assay; assay type: functional, organism-based; method in brief: as §2
[6] = system: rhinovirus A2; assay: Antiviral activity against Rhinovirus A2 infected in human HeLa cell line assessed as inhibition of virus-induced cytopathic effect measured after 72 hrs by crystal violet uptake assay; assay type: functional, organism-based; method in brief: as §1
[7] = system: Coxsackievirus B3; assay: Antiviral activity against pleconaril-resistant Coxsackievirus B3 97927 11207K/I1092 mutant infected in human HeLa cell line assessed as inhibition of virus-induced cytopathic effect measured after 48 hrs by crystal violet uptake assay; assay type: functional, organism-based; method in brief: as §2
[8] = system: rhinovirus B5; assay: Antiviral activity against Rhinovirus B5 infected in human HeLa cell line assessed as inhibition of virus-induced cytopathic effect measured after 72 hrs by crystal violet uptake assay; assay type: functional, organism-based
Method in brief: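 HeLa Ohio monolayers, 1 day old, in 2% FCS medium. Compound added as serial half-log dilutions from 100 μM immediately before rhinovirus infection. CPE read at 72 h by crystal violet staining, elution and OD 550/630 nm, with six cell and six virus controls per plate. Activity calculated per Pauwels; IC50 is the mean of at least 3 experiments.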

[9] = system: Coxsackievirus B3; assay: Antiviral activity against Coxsackievirus B3 Nancy infected in human HeLa cell line assessed as inhibition of virus-induced cytopathic effect measured after 48 hrs by crystal violet uptake assay; assay type: functional, organism-based; method in brief: as §2
[10] = Rhinovirus B, HeLa, 72 h, read-out: IC50
[11] = Enterovirus B, 97927, HeLa, 48 h, read-out: IC50
[12] = Rhinovirus A, HeLa, 72 h, read-out: IC50
[13] = Enterovirus B, Nancy, HeLa, 48 h, read-out: IC50

SMILES	IC50 [1, 10]	CC50 [2]	IC50 [3]	IC50 [4, 11]	IC50 [5]	IC50 [6, 12]	IC50 [7]	IC50 [8]	IC50 ([3]; read-out: IC50)	IC50 [9]	IC50 [6]	IC50 [1]	IC50 ([7]; read-out: IC50)	IC50 [4]	IC50 [8, 10]	IC50 [9, 13]
Cc1cc(-c2noc(C(F)(F)F)n2)cc(C)c1OCCCc1cc(C(=O)OC(C)C)no1	0.43 µM	17.9 µM	Not Active	0.19 µM	4.09 µM	2.43 µM	Not Active									
CCOC(=O)c1cc(CCCOc2ccc(-c3noc(C(F)(F)F)n3)cc2F)on1	0.5 µM	60.2 µM		0.217 µM	1.35 µM			Not Active	24.9 µM	Not Active	Not Active					
CCOC(=O)c1cc(CCCOc2ccc(-c3noc(C(F)(F)F)n3)cc2C(F)(F)F)on1		28.4 µM		0.03 µM	0.01 µM	4.89 µM		Not Active	1.04 µM	Not Active		Not Active				
CCOC(=O)c1cc(CCCOc2c(OC)cc(-c3noc(C(F)(F)F)n3)cc2[N+](=O)[O-])on1	2.68 µM	> 100 µM		1.19 µM	10.1 µM	5.63 µM		Not Active	43.8 µM	Not Active						
CCOC(=O)c1cc(CCCOc2c(C)cc(-c3noc(C(F)(F)F)n3)cc2C)on1		17.2 µM		0.07 µM	0.94 µM				20.4 µM	Not Active			11.1 µM			
Cc1cc(-c2noc(C(F)(F)F)n2)cc(C)c1OCCCc1cc(-c2ccc(OC(F)(F)F)cc2)no1		> 100 µM									Not Active			Not Active		
CCOC(=O)c1cc(CCCOc2ccc(-c3noc(C(F)(F)F)n3)cc2[N+](=O)[O-])on1	2.93 µM	> 100 µM		0.148 µM	0.18 µM	47.7 µM		Not Active	3.99 µM	Not Active						
Cc1cc(-c2noc(C(F)(F)F)n2)cc(C)c1OCCCc1cc(-c2ccccc2)no1	0.53 µM	> 100 µM		0.14 µM	0.28 µM	0.76 µM	Not Active	Not Active	1.69 µM							
CCOC(=O)c1cc(CCCOc2ccc(-c3noc(C(F)(F)F)n3)cc2-n2cccc2)on1		57.3 µM		10.2 µM				Not Active	14.3 µM	Not Active	Not Active	Not Active				
CCOC(=O)c1cc(CCCOc2ccc(-c3noc(C(F)(F)F)n3)cc2OC)on1	0.66 µM	> 100 µM		0.49 µM	3.41 µM	59.7 µM			37.3 µM	Not Active					19.4 µM	
CCNC(=O)c1cc(CCCOc2c(C)cc(-c3noc(C(F)(F)F)n3)cc2C)on1	0.18 µM	> 100 µM	Not Active	0.05 µM	0.48 µM	0.6 µM	Not Active									
CCOC(=O)c1cc(CCCOc2ccc(-c3noc(C(F)(F)F)n3)cc2NC(C)=O)on1		> 100 µM						Not Active		Not Active	Not Active	Not Active		Not Active		
CCOC(=O)c1cc(CCCOc2ccc(-c3noc(C(F)(F)F)n3)cc2)on1	0.34 µM	> 100 µM		0.746 µM	6.54 µM			Not Active	42.9 µM	Not Active	Not Active					
COc1ccc(-c2cc(CCCOc3c(C)cc(-c4noc(C(F)(F)F)n4)cc3C)on2)cc1OC	2.78 µM	41.9 µM				2.11 µM								Not Active		
Cc1cc(-c2noc(C(F)(F)F)n2)cc(C)c1OCCCc1cc(C(=O)NCc2ccccc2)no1	0.25 µM	> 100 µM	Not Active	1.39 µM	14.4 µM	0.23 µM	Not Active									
CCOC(=O)c1cc(CCCOc2ccc(-c3noc(C(F)(F)F)n3)cc2/N=C/N(C)C)on1	29.3 µM	> 100 µM		19.9 µM				Not Active		Not Active	Not Active					
CC(=O)Nc1cc(-c2noc(C(F)(F)F)n2)ccc1OCCCc1cc(C(=O)N(C)C)no1	18.1 µM	> 100 µM		30.1 µM	16.1 µM			Not Active	73.2 µM	Not Active	Not Active					
CN(C)C(=O)c1cc(CCCOc2ccc(-c3noc(C(F)(F)F)n3)cn2)on1	0.12 µM	48.8 µM		5.95 µM					17.4 µM						4.28 µM	22.2 µM
CN(C)C(=O)c1cc(CCCOc2ccc(-c3noc(C(F)(F)F)n3)cc2-n2cccc2)on1	7.34 µM	21.2 µM		0.82 µM	1.06 µM	3.21 µM		Not Active	3.55 µM	Not Active						
Cc1cc(-c2noc(C(F)(F)F)n2)cc(C)c1OCCCc1cc(C(N)=O)no1	0.22 µM	> 100 µM	Not Active	0.07 µM	1.69 µM	0.5 µM	Not Active									
CCOC(=O)c1cc(CCCOc2ccc(-c3noc(C(F)(F)F)n3)cc2N)on1	14.3 µM	> 100 µM		20 µM				Not Active		Not Active	Not Active					
N=C(N)N [GUANIDINE HYDROCHLORIDE]				592 µM	682 µM				725 µM				664 µM			423 µM
Cc1cc(CCCOc2c(C)cc(-c3noc(C(F)(F)F)n3)cc2C)on1 [PLECONARIL]		26.2 µM			2.05 µM		Not Active	Not Active	3.97 µM	Not Active						

From ChEMBL document CHEMBL4765245 (Eur J Med Chem, 2020)
